Test results: ChEMBL document CHEMBL1125616, “Perfluorinated analogues of poison ivy allergens. Synthesis and skin tolerogenic activity in mice” (1991)

How the values were obtained:
Mus musculus [1] = species: Mus musculus; experiment: Increase in ear thickness was determined in mice after 48 hr of application of compound at a concentration of 1.56 mmol to right ear; format: functional
Outline: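 Cross-reaction test in female BALB/c mice aged 6–7 weeks. Mice were sensitized on day 0 on the shaved lower abdomen with 15.6 mmol in acetone/olive oil 4:1 (100 μL). Four days later groups of 8 were challenged on the dorsal right ear with 1.56 mmol (25 μL). Ear thickness was measured by micrometer, and the increase taken at 48 h after challenge.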

Mus musculus [2] = species: Mus musculus; experiment: Mice was sensitized with 15.6 mmol (100 uL) on shaved abdomen in group II on Day 4
Mus musculus [3] = species: Mus musculus; experiment: Ear thickness increase measured at 48 hr after challenge in group III on Day 10; format: functional
Outline: (§1)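 Female BALB/c mice aged 6–7 weeks, 8 per group. On day 0 each mouse was pretreated epicutaneously on the shaved abdomen with 15.6 mmol in acetone/olive oil 4:1 (100 μL). The same dose was given on day 4 to sensitize. On day 8 the dorsal right ear was challenged with 1.56 mmol in acetone:olive oil (25 μL). Ear thickness was read by micrometer on days 9–12, and the increase taken at 48 h after challenge.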

Mus musculus [4] = species: Mus musculus; experiment: Ear thickness increase measured at 48 hr after challenge in group II on Day 10; format: functional; outline: as §1
Mus musculus [5] = species: Mus musculus; experiment: A challenge dose of 1.56 mmol (25 uL) was applied to right ear in group III on Day 8; format: functional; outline: as §1
Mus musculus [6] = species: Mus musculus; experiment: A challenge dose of 1.56 mmol (25 uL) was applied to right ear in group II; format: functional; outline: as §1
Mus musculus [7] = species: Mus musculus; experiment: Mice was pretreated with 15.6 mmol (100 uL) on shaved abdomen in group II on Day 0
Mus musculus [8] = species: Mus musculus; experiment: Mice was pretreated with 15.6 mmol (100 uL) on shaved abdomen in group III on Day 0
Mus musculus [9] = species: Mus musculus; experiment: Mice was sensitized with 15.6 mmol (100 uL) on shaved abdomen in group III on Day 4

| SMILES | Ear thickness (Mus musculus [1]) | Tolerance (Mus musculus [2]) | Ear thickness (Mus musculus [3]) | Ear thickness (Mus musculus [4]) | Tolerance (Mus musculus [5]) | Tolerance (Mus musculus [6]) | Tolerance (Mus musculus [7]) | Tolerance (Mus musculus [8]) | Tolerance (Mus musculus [9]) |
| --- | --- | --- | --- | --- | --- | --- | --- | --- | --- |
| Oc1cccc(CCCCCC(F)(F)C(F)(F)C(F)(F)C(F)(F)C(F)(F)C(F)(F)F)c1O | 142 µm | – | – | – | – | – | – | – | – |
| Oc1cccc(CCCCCCCCCCCC(F)(F)C(F)(F)C(F)(F)C(F)(F)F)c1O | 162 µm | 10 | 15 µm | 26 µm | 9 | 10 | 9 | 9 | 9 |
| CCCCCCCCCCCCCCCc1cccc(O)c1O | 68.5 µm | – | – | – | – | – | – | – | – |
